This is an account of results in ChEMBL document CHEMBL1122866, “3-Phenyl-1-indanamines. Potential antidepressant activity and potent inhibition of dopamine, norepinephrine, and serotonin uptake” (J Med Chem, 1985).

In general, ED50 refers to the dose at which the effect has come halfway, by size or by number of responders. Usually IC50 stands for the midpoint of a concentration-inhibition curve. Low values mean inhibition by little substance, high ones a need for much substance.

Holding throughout (assay type): functional
For assay [1], the species on record is Mus musculus. In words: Antagonistic activity against tetrabenazine-induced ptosis in mice. An outline of the steps: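 Mice dosed intraperitoneally; the result is reported as the ED50 in μmol/kg with a range in parentheses. Test compounds are racemates of >95% isomeric purity by TLC.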
Assay [2] has as its target Sodium-dependent dopamine transporter (Rattus norvegicus, UniProt P23977). Kind of assay: Inhibition of dopamine uptake in rat synaptosomal fraction.
The target in assay [3] is Norepinephrine transporter (Rattus norvegicus, UniProt Q9WTR4). Kind of assay: Inhibition of noradrenaline uptake in rat synaptosomal fraction. An outline of the steps: (§1)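 Synaptosomal uptake of DA, NE or 5-HT measured. The IC50 is in nM and is the mean of at least two determinations, each using five test concentrations in triplicate.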
Assay [4] deals with Sodium-dependent serotonin transporter (Rattus norvegicus, UniProt P31652). In words: Inhibition of 5-HT uptake in rat synaptosomal fraction. An outline of the steps:
as §1

Sequence of Norepinephrine transporter (Q9WTR4 whole entry): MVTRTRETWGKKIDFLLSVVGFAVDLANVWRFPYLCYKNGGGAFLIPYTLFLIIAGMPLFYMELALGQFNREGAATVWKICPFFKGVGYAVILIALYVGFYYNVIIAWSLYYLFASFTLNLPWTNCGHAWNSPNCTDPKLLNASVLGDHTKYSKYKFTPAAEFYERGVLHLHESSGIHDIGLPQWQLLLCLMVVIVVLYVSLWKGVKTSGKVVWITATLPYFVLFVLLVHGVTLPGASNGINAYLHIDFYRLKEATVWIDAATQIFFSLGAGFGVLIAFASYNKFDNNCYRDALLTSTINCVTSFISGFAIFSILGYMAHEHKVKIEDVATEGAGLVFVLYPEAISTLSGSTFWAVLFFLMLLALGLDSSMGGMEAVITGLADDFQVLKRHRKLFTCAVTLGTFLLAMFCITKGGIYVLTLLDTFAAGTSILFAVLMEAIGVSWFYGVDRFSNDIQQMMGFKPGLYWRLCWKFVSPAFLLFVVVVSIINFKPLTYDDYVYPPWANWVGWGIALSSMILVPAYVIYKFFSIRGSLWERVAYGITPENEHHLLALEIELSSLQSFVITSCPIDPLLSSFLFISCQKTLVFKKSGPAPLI
Sequence of Sodium-dependent dopamine transporter (P23977 whole entry): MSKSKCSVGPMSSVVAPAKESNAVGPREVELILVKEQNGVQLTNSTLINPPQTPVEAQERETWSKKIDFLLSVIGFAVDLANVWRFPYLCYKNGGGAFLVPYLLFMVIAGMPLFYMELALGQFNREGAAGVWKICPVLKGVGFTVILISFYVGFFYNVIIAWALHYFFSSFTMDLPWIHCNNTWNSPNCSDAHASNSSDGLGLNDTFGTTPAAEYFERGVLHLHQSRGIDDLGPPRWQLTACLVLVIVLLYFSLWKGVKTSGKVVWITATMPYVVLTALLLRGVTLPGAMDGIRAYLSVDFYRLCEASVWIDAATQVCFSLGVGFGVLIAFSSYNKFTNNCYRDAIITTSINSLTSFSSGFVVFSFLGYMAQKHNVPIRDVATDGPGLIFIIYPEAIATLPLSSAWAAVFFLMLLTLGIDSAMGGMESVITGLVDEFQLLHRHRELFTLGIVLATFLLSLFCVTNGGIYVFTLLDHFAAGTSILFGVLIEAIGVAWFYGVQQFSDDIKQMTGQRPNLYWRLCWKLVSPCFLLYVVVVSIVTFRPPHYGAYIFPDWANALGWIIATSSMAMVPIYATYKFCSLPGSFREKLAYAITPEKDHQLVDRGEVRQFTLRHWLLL
Sequence of Sodium-dependent serotonin transporter (P31652 whole entry): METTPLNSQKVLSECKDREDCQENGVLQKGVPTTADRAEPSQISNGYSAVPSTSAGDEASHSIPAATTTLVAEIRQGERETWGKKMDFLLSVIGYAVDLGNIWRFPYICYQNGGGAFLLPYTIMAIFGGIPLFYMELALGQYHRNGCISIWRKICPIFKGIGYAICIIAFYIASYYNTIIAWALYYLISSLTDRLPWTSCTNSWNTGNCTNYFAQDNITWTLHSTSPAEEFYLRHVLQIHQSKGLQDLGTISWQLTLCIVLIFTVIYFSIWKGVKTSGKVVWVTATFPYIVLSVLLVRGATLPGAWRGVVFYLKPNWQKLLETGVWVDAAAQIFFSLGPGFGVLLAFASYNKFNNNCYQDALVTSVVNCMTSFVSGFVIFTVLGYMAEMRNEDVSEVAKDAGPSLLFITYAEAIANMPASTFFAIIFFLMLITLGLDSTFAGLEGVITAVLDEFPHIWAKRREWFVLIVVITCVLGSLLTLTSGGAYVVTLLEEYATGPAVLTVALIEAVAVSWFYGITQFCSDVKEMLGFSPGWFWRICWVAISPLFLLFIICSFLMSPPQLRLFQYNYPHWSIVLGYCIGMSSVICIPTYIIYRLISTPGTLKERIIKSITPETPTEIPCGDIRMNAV

On to `CNC1CC(c2ccc(F)c(Cl)c2)c2ccccc21.Cl` (stereo in doubt; 70), for which the ED50 in assay [1] was determined as 32 µmol/kg.

In the case of `CN(C)C1CC(c2ccc(Cl)c(Cl)c2)c2ccc(F)cc21` (stereo in doubt; 77), the IC50 in assay [2] was determined as 31 nM; in assay [3] it was 3.7 nM; in assay [4] it was 2.5 nM.

Consider `CN(C)C1CC(c2ccc(Cl)cc2Cl)c2ccccc21.Cl` (stereo in doubt; 49), for which the IC50 in assay [2] was 2000 nM; in assay [3], 90 nM; in assay [4] it was 0.58 nM. This compound also returned an ED50 in assay [1] of 23 µmol/kg.

The compound `Clc1ccc(C2CC(NCCc3ccccc3)c3ccccc32)cc1Cl` (stereo unspecified) came in with an ED50 in assay [1] of more than 85 µmol/kg.

As for `CNC1CC(c2ccc(F)c(F)c2)c2ccccc21.Cl` (stereo in doubt; 68), the IC50 in assay [2] was determined as 150 nM; in assay [3] it was 33 nM; in assay [4], 4.6 nM. For the same compound, in assay [1], the ED50 was 23 µmol/kg.

For the compound `CCNC1CC(c2ccc(Cl)c(Cl)c2)c2ccccc21.Cl` (stereo in doubt; 83), the IC50 in assay [2] worked out at 1.5 nM; in assay [3], 0.32 nM; in assay [4] it was 2.3 nM.

For `CCN(CC)C1CC(c2ccc(Cl)c(Cl)c2)c2ccccc21.Cl` (stereo in doubt; 85), the IC50 in assay [2] was determined as 2.1 nM; in assay [3], 0.56 nM; in assay [4], 2.8 nM. In addition, the ED50 in assay [1] worked out at 52 µmol/kg.

Regarding `CN(C)C1CC(c2ccc(Cl)c(Cl)c2)c2ccc(F)cc21` (stereo in doubt; 51), the IC50 in assay [2] came out at 12 nM; in assay [3] it was 21 nM; in assay [4], 1.1 nM. For the same compound, the ED50 in assay [1] (Mus musculus, read-out: ED50) was more than 111 µmol/kg.

As to `CNC1CC(c2ccc(Cl)cc2)c2ccccc21` (stereo unspecified), the results for the IC50 in assay [2], in assay [3] and in assay [4] were 5.6 nM, 0.51 nM and 4 nM, respectively. In assay [1], this compound registered an ED50 of more than 155 µmol/kg.

Consider `CNC1CC(c2ccc(F)cc2)c2ccccc21.Cl` (stereo in doubt; 60), for which the IC50 in assay [3] was 120 nM; in assay [4] it was 21 nM. Further, the ED50 in assay [1] is 79 µmol/kg.

Consider `CN(C)C1CC(c2ccc(Br)cc2)c2ccccc21` (stereo in doubt; 65), for which the IC50 in assay [2] is 83 nM; in assay [3], 4.3 nM; in assay [4], 0.14 nM. The same compound registered an ED50 in assay [1] of 2.3 µmol/kg.

In the case of `CCNC1CC(c2ccc(Cl)c(Cl)c2)c2ccccc21.Cl` (stereo in doubt; 84), the figures for the IC50 in assay [3] and in assay [4] were 49 nM and 1.6 nM, respectively.

For `CN(C)C1CC(c2ccc(F)cc2)c2ccc(C(F)(F)F)cc21` (stereo in doubt; 57), the figures for the IC50 in assay [2], in assay [3] and in assay [4] were 240 nM, 85 nM and 43 nM, respectively. For the same compound, in assay [1] (Mus musculus, read-out: ED50), the ED50 came out at 116 µmol/kg.

As to `CN(C)C1CC(c2ccccc2)c2ccccc21.Cl` (stereo in doubt; 59), the IC50 in assay [3] turned out to be 41 nM. Also, the ED50 in assay [1] was more than 143 µmol/kg.

As for `CN(C)C1CC(c2ccc(Br)cc2)c2ccccc21` (stereo in doubt; 37), the IC50 in assay [2] is 54 nM; in assay [3], 28 nM; in assay [4], 0.04 nM. In assay [1], this compound yielded an ED50 of 9.8 µmol/kg.

Take `CN(C)C1CC(c2ccc(F)c(Cl)c2)c2ccccc21.Cl` (stereo in doubt; 71): in assay [1], the ED50 amounted to 13 µmol/kg.

As for `CN(C)C1CC(c2ccccc2)c2ccccc21.Cl` (stereo in doubt; 31), the IC50 in assay [2] turned out to be 600 nM; in assay [3], 130 nM; in assay [4], 150 nM. For the same compound, the ED50 in assay [1] turned out to be 17 µmol/kg.

As to `CN(C)C1CC(c2ccc(F)c(F)c2)c2ccccc21` (stereo unspecified) [listing 1 of 2 here], the concentration for half-maximal inhibition (IC50) was 180 nM in assay [2], 29 nM in assay [3] and 1.3 nM in assay [4]. Besides, the ED50 in assay [1] was found to be 13 µmol/kg.

In the case of `CN(C)C1CC(c2ccc(Cl)cc2)c2ccccc21` (stereo in doubt; 35), the IC50 in assay [2] worked out at 140 nM; in assay [3] it was 23 nM; in assay [4], 0.64 nM. For the same compound, the ED50 in assay [1] was determined as 56 µmol/kg.

`CCCN(CCC)C1CC(c2ccc(Cl)c(Cl)c2)c2ccccc21.Cl` (stereo in doubt; 90): the IC50 in assay [2] turned out to be 180 nM. The ED50 in assay [1] was more than 100 µmol/kg.

Turning to `Cl.Clc1ccc(C2CC(NCCc3ccccc3)c3ccccc32)cc1Cl` (stereo unspecified), the 50% effective dose (ED50) in assay [1] worked out at 33 µmol/kg.

`CN(C)C1CC(c2ccc(F)c(F)c2)c2ccccc21` (stereo unspecified) [listing 2 of 2 here]: the IC50 worked out at 250 nM in assay [2], 62 nM in assay [3] and 20 nM in assay [4]. The ED50 in assay [1] (Mus musculus, read-out: ED50) is 7.1 µmol/kg.

In the case of `CNC1CC(c2ccc(F)cc2)c2ccccc21.Cl` (stereo in doubt; 32), the IC50 amounted to 2.9 nM in assay [3] and 76 nM in assay [4]. The compound also yielded an ED50 in assay [1] of 19 µmol/kg.

The compound `CN(C)C1CC(c2ccc(Cl)cc2Cl)c2ccccc21` (stereo in doubt; 75) yielded an IC50 in assay [3] of 34 nM. The ED50 in assay [1] (Mus musculus, read-out: ED50) turned out to be 23 µmol/kg.

Take `CN(C)C1CC(c2ccc(F)cc2)c2ccc(F)cc21.Cl` (stereo unspecified): the IC50 in assay [2] was 620 nM; in assay [3] it was 350 nM; in assay [4] it was 18 nM. Besides, in assay [1], the ED50 worked out at 28 µmol/kg.

On to `CNC1CC(c2ccc(F)c(Cl)c2)c2ccccc21.Cl` (stereo in doubt; 43), for which the ED50 in assay [1] is 12 µmol/kg.

Regarding `CN(C)C1CC(c2ccc(Cl)cc2)c2ccccc21` (stereo in doubt; 63), the IC50 in assay [2] was found to be 190 nM; in assay [3], 4.4 nM; in assay [4] it was 0.34 nM. The ED50 in assay [1] (Mus musculus, read-out: ED50) is 43 µmol/kg.

With `CNC1CC(c2ccc(F)c(F)c2)c2ccccc21.Cl` (stereo in doubt; 41), the values for the IC50 in assay [2], in assay [3] and in assay [4] were 21 nM, 1.6 nM and 49 nM, respectively. In addition, the ED50 in assay [1] came to 58 µmol/kg.

With `CN(C)C1CC(c2ccc(F)cc2)c2ccccc21.Cl` (stereo in doubt; 33), the IC50 in assay [2] was 320 nM; in assay [3], 100 nM; in assay [4], 33 nM. In assay [1], this compound displayed an ED50 of 7.8 µmol/kg.

Consider `CNC1CC(c2ccc(Cl)c(Cl)c2)c2ccc(F)cc21.Cl` (stereo in doubt; 50), for which the 50% inhibitory concentration (IC50) in assay [2] amounted to 0.12 nM; in assay [3], 0.71 nM; in assay [4] it was 2.3 nM. In assay [1], this compound had an ED50 of 33 µmol/kg.

In the case of `CNC1CC(c2ccc(Br)cc2)c2ccccc21.Cl` (stereo in doubt; 64), the concentration for half-maximal inhibition (IC50) in assay [2] is 67 nM; in assay [3], 8.8 nM; in assay [4], 0.16 nM. Besides, in assay [1], the ED50 came to 29 µmol/kg.

`Clc1ccc(C2CC(N3CCCC3)c3ccccc32)cc1Cl` (stereo in doubt; 98): the IC50 in assay [2] amounted to 32 nM; in assay [3], 27 nM; in assay [4], 3.1 nM.

Regarding `CNC1CC(c2cccc(Cl)c2)c2ccccc21.Cl` (stereo in doubt; 39), the IC50 in assay [2] turned out to be 14 nM; in assay [3], 0.12 nM; in assay [4], 41 nM. The ED50 in assay [1] worked out at 45 µmol/kg.

Consider `CN(C)C1CC(c2ccc(F)cc2)c2ccccc21.Cl` (stereo in doubt; 61), for which the IC50 in assay [3] amounted to 24 nM; in assay [4] it was 6.2 nM. The ED50 in assay [1] was 24 µmol/kg.

Turning to `CNC1CC(c2cccc(Cl)c2)c2ccccc21.Cl` (stereo in doubt; 66), the IC50 was 220 nM in assay [2], 19 nM in assay [3] and 6.8 nM in assay [4]. Also, the ED50 in assay [1] stood at 119 µmol/kg.

Regarding `CCCNC1CC(c2ccc(Cl)c(Cl)c2)c2ccccc21` (stereo in doubt; 88), the ED50 in assay [1] (Mus musculus, read-out: ED50) was more than 112 µmol/kg.

Turning to `CN(C)C1CC(c2ccc(F)cc2)c2ccc(C(F)(F)F)cc21.Cl` (stereo in doubt; 82), the IC50 in assay [3] amounted to 350 nM. Besides, the ED50 in assay [1] was more than 111 µmol/kg.

For the compound `CCCNC1CC(c2ccc(Cl)c(Cl)c2)c2ccccc21.Cl` (stereo in doubt; 87), the values for the IC50 in assay [2], in assay [3] and in assay [4] were 6.6 nM, 0.66 nM and 150 nM, respectively. In addition, the ED50 in assay [1] came to 68 µmol/kg.

The compound `Clc1ccc(C2CC(N3CCCC3)c3ccccc32)cc1Cl` (stereo in doubt; 97) yielded an IC50 in assay [2] of 320 nM. For the same compound, in assay [1] (Mus musculus, read-out: ED50), the ED50 is more than 108 µmol/kg.

Take `Clc1ccc(C2CC(N3CCCCC3)c3ccccc32)cc1Cl` (stereo in doubt; 100): the IC50 in assay [2] stood at 79 nM; in assay [3], 79 nM; in assay [4], 420 nM. Further, in assay [1] (Mus musculus, read-out: ED50), the ED50 is more than 104 µmol/kg.

Take `CNC1CC(c2ccc(Cl)cc2)c2ccccc21.Cl` (stereo unspecified): the IC50 in assay [2] came out at 120 nM; in assay [3], 24 nM; in assay [4] it was 0.65 nM. The compound further showed a 50% effective dose (ED50) in assay [1] of 376 µmol/kg.

For `CN(C)C1CC(c2cccc(Cl)c2)c2ccccc21.Cl` (stereo in doubt; 40), the values for the IC50 in assay [2], in assay [3] and in assay [4] were 71 nM, 15 nM and 36 nM, respectively. In assay [1], this compound showed an ED50 of 10 µmol/kg.

For the compound `CCCN(CCC)C1CC(c2ccc(Cl)c(Cl)c2)c2ccccc21.Cl` (stereo in doubt; 89), the IC50 in assay [2] was found to be 150 nM; in assay [3], 73 nM; in assay [4] it was 720 nM. The compound further came in with an ED50 in assay [1] of 25 µmol/kg.

`CN(C)C1CC(c2ccc(F)cc2)c2ccc(F)cc21` (stereo unspecified) displayed an IC50 in assay [3] of 90 nM. In assay [1], this compound registered an ED50 of more than 147 µmol/kg.

In assay [3], `CCN(CC)C1CC(c2ccc(Cl)c(Cl)c2)c2ccccc21.Cl` (stereo in doubt; 86) yielded an IC50 of 13 nM. In addition, the ED50 in assay [1] was more than 108 µmol/kg.

As to `CN(C)C1CC(c2ccc(F)c(Cl)c2)c2ccccc21.Cl` (stereo in doubt; 44), in assay [1], the ED50 was 4.5 µmol/kg.

Consider `CN(C)C1CC(c2ccc(Cl)c(Cl)c2)c2ccccc21` (stereo unspecified), for which the IC50 came out at 28 nM in assay [2], 24 nM in assay [3] and 0.64 nM in assay [4].

`CN1CCN(C2CC(c3ccc(Cl)c(Cl)c3)c3ccccc32)CC1` (single isomer, unassigned; (+)-101) returned an IC50 in assay [2] of 340 nM. In assay [1], this compound came in with an ED50 of more than 91 µmol/kg.
